Experimental data from ChEMBL document CHEMBL1134648 (J Med Chem, 2001).

Key:
Oryctolagus cuniculus [1] = species on record: Oryctolagus cuniculus; assay: (§1) Antithrombotic efficacy in a rabbit arteriovenous shunt thrombosis model.; format: functional
Summary of the method: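 Test agents were given to rabbits by intravenous continuous infusion in an arterio-venous shunt thrombosis model.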

Prothrombin = Prothrombin (Homo sapiens, UniProt P00734); assay: In vitro activity against human thrombin.
Coagulation factor X [2] = target: Coagulation factor X (Homo sapiens, UniProt P00742); assay: Binding affinity against human coagulation factor X
Coagulation factor X (Homo sapiens, UniProt P00742), sequence (P00742 41-179 limits assumed): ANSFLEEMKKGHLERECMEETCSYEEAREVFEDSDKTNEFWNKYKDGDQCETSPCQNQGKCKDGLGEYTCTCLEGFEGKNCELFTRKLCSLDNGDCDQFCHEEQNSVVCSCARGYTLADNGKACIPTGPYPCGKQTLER
Coagulation factor X (Homo sapiens, UniProt P00742), sequence (P00742 235-488 limits assumed): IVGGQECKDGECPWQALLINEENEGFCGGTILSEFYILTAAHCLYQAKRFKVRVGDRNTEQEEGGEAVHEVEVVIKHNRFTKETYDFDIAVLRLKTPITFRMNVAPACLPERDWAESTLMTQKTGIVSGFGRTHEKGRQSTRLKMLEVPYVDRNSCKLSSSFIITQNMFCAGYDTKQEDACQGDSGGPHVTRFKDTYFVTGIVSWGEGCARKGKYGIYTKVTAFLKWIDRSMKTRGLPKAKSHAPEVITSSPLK

Trypsin = Trypsin (Homo sapiens, UniProt P07477+P07478+P35030); assay: In vitro activity against human trypsin.; format: protein assay
Oryctolagus cuniculus [3] = species on record: Oryctolagus cuniculus; assay: as §1; format: functional; remark: listed apart in the source
Homo sapiens [4] = species on record: Homo sapiens; assay: In vitro Activated partial thromboplastin time of the compound.; format: functional
Coagulation factor X [5] = target: T1, Coagulation factor X (Oryctolagus cuniculus, UniProt O19045); assay: In vitro activity against rabbit FXa.
T1 sequence (O19045 whole entry): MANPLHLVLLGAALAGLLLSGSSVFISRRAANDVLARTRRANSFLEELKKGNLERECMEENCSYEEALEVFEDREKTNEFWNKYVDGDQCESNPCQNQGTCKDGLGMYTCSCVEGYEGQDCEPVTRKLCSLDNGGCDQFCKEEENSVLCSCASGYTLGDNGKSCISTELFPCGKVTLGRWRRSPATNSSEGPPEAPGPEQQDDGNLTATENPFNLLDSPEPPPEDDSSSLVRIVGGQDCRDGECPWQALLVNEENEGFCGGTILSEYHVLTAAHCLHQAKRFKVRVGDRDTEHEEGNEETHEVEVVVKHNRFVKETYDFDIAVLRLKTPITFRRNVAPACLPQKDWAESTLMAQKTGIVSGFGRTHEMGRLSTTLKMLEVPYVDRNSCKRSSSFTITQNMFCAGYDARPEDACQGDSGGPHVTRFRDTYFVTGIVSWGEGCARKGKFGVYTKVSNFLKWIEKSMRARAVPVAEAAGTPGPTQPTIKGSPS

Homo sapiens [6] = species on record: Homo sapiens; assay: In vitro human activated partial thromboplastin time of the compound.; format: functional
[7] = target: Vitamin K-dependent protein C (Homo sapiens, UniProt P04070); assay: In vitro activity against human Activated protein C
Vitamin K-dependent protein C, sequence (P04070 43-197 limits assumed): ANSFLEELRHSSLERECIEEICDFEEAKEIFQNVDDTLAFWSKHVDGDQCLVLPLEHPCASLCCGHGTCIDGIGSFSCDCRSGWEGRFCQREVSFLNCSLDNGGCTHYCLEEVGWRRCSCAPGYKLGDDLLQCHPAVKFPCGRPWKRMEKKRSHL
Vitamin K-dependent protein C, sequence (P04070 212-461 limits assumed): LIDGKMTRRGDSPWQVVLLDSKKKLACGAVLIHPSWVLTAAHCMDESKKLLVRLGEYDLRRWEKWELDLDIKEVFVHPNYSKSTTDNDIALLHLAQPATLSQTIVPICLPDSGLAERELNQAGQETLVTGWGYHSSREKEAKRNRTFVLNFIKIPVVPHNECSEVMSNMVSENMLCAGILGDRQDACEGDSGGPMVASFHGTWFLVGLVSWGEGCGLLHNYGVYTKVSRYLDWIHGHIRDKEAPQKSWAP

Coagulation factor IX = Coagulation factor IX (Homo sapiens, UniProt P00740); assay: In vitro activity against human factor IXa
Coagulation factor IX, sequence (P00740 47-191 limits assumed): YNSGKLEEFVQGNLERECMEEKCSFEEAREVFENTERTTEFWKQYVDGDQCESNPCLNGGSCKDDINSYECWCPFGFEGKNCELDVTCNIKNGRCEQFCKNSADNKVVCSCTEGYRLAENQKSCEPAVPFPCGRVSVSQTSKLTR
Coagulation factor IX, sequence (P00740 227-461 limits assumed): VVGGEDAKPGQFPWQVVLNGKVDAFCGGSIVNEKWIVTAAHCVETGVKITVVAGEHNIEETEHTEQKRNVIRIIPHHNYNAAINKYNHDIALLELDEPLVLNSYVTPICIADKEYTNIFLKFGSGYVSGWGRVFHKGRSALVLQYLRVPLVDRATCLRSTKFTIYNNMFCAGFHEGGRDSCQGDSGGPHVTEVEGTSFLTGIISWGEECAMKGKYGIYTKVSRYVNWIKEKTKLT

Plasminogen = Plasminogen (Homo sapiens, UniProt P00747); assay: In vitro activity against human plasmin
Plasminogen, sequence (P00747 97-580 limits assumed): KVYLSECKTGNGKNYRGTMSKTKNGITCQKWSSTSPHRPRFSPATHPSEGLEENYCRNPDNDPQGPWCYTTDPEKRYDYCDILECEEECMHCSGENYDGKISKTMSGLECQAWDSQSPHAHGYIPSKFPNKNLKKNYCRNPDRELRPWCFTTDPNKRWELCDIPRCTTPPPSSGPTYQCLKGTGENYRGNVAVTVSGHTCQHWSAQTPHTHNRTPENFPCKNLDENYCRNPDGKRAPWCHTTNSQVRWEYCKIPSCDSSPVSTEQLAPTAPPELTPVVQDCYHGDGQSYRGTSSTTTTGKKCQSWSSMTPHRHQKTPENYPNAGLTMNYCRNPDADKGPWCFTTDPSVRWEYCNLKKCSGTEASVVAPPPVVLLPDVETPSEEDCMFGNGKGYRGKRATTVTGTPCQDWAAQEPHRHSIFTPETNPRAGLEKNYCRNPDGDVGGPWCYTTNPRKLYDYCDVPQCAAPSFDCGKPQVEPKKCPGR
Plasminogen, sequence (P00747 581-810 limits assumed): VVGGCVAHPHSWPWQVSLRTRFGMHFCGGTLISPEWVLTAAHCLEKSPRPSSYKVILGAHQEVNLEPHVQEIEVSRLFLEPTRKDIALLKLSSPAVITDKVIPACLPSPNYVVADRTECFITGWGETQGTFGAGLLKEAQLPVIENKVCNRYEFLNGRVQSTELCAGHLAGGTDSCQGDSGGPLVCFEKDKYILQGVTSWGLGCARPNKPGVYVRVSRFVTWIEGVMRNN

[8] = target: Urokinase-type plasminogen activator (Homo sapiens, UniProt P00749); assay: In vitro activity against human urokinase
Coagulation factor X [9] = target: T1, Coagulation factor X; assay: In vitro activity against rabbit factor Xa
Plasma kallikrein = Plasma kallikrein (Homo sapiens, UniProt P03952); assay: In vitro activity against human Plasma kallikrein.; format: cell-free
Plasma kallikrein, sequence (P03952 20-390 limits assumed): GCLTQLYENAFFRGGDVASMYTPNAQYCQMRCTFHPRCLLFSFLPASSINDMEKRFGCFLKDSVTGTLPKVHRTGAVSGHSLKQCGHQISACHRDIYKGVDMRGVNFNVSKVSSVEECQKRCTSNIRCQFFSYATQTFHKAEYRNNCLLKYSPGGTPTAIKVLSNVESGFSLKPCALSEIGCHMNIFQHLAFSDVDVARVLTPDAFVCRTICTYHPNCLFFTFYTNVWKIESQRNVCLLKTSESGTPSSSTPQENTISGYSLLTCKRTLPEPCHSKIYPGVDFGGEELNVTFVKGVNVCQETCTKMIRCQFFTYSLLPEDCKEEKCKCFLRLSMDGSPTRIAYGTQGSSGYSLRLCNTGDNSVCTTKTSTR
Plasma kallikrein, sequence (P03952 391-638 limits assumed): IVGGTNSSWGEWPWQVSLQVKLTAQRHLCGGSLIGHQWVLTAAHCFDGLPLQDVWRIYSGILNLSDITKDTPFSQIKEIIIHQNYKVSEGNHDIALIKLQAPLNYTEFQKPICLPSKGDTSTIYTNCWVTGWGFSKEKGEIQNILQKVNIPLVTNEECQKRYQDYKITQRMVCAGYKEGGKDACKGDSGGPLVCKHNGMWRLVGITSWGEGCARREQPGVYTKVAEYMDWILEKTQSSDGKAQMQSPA

[10] = target: Tissue-type plasminogen activator (Homo sapiens, UniProt P00750); assay: In vitro activity against human tissue plasminogen activator
Tissue-type plasminogen activator, sequence (P00750 whole entry): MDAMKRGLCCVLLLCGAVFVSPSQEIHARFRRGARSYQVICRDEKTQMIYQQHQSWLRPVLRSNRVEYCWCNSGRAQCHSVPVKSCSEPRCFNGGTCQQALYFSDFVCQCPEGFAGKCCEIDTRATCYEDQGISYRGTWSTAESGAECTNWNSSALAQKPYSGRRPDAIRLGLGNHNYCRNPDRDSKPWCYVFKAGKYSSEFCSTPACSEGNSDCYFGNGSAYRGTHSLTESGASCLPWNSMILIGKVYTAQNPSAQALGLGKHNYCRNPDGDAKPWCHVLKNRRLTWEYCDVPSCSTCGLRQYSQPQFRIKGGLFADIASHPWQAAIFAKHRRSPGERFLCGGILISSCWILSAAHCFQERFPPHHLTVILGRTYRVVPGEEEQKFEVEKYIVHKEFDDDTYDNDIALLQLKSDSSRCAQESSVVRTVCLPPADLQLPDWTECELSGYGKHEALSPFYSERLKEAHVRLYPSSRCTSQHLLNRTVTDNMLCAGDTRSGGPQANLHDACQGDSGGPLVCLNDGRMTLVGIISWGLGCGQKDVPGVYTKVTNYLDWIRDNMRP

| Structure (SMILES) | Ki (Prothrombin) | Ki (Coagulation factor X [2]) | Ki (Trypsin) | further results |
| --- | --- | --- | --- | --- |
| Cc1cc(C(=O)Nc2ccc(-c3ccccc3C(F)(F)F)cc2)n(-c2cccc(C(=N)N)c2)n1 | 300 nM | 0.04 nM | 49 nM | ID50 (Oryctolagus cuniculus [1]): 0.24 µM/h/kg |
| Cc1cc(C(=O)Nc2ccc(-c3ccccc3F)cc2)n(-c2cccc(C(=N)N)c2)n1 | 450 nM | 0.46 nM | 100 nM |  |
| Cc1cc(C(=O)Nc2ccc(-c3ccccc3S(N)(=O)=O)cn2)n(-c2cccc(C(=N)N)c2)n1 | 1400 nM | 0.007 nM | 59 nM | ID50 (Oryctolagus cuniculus [1]): 0.07 µM/h/kg |
| Cc1cc(C(=O)Nc2ccc(-c3ccccc3S(N)(=O)=O)cc2)n(-c2cccc(C(=N)N)c2)n1.O=C(O)C(F)(F)F |  |  |  | ID50 (Oryctolagus cuniculus [3]): 0.02 µM/h/kg; APTT (Homo sapiens [4]): 0.44 µM; Ki (Coagulation factor X [5]): 0.03 nM |
| Cc1cc(C(=O)Nc2ccc(-c3ccccc3)cc2)n(-c2cccc(C(=N)N)c2)n1 | 600 nM | 1.3 nM | 87 nM |  |
| NCc1cccc(-n2nc(C(F)(F)F)cc2C(=O)Nc2ccc(-c3ccccc3S(N)(=O)=O)cc2F)c1 | 2000 nM | 0.36 nM | 53 nM | ID50 (Oryctolagus cuniculus [1]): 0.6 µM/h/kg; APTT (Homo sapiens [6]): 0.91 µM; Ki (Coagulation factor X [5]): 1 nM |
| N=C(N)c1cccc(-n2nc(C(F)(F)F)cc2C(=O)Nc2ncc(-c3ccccc3S(N)(=O)=O)cn2)c1 |  |  | 20 nM |  |
| Cc1cc(C(=O)Nc2ccc(-c3ccccc3S(C)(=O)=O)cc2)n(-c2cccc(CN)c2)n1 | 21000 nM | 0.89 nM | 220 nM | APTT (Homo sapiens [6]): 1.3 µM |
| N=C(N)c1cccc(-n2nc(C(F)(F)F)cc2C(=O)Nc2ccc(-c3ccccc3S(N)(=O)=O)cc2F)c1 | 120 nM | < 0.005 nM | 4 nM |  |
| Cc1cc(C(=O)Nc2ccc(-c3ccccc3S(N)(=O)=O)cc2Cl)n(-c2cccc(C(=N)N)c2)n1 | 300 nM | 0.009 nM | 15 nM |  |
| CCCCc1cc(C(=O)Nc2ccc(-c3ccccc3S(N)(=O)=O)cc2)n(-c2cccc(C(=N)N)c2)n1.O=C(O)C(F)(F)F | 300 nM | 0.06 nM | 11 nM |  |
| Cc1cc(C(=O)Nc2ccc(-c3ccccc3S(N)(=O)=O)cc2Br)n(-c2cccc(C(=N)N)c2)n1 | 200 nM | 0.01 nM | 17 nM |  |
| N=C(N)c1cccc(-n2cccc2C(=O)Nc2ccc(-c3ccccc3S(N)(=O)=O)cc2)c1 | 900 nM | 0.8 nM |  |  |
| CS(=O)(=O)c1ccccc1-c1ccc(NC(=O)c2cc(C(F)(F)F)nn2-c2cccc(C(=N)N)c2)c(F)c1 | 50 nM | < 0.005 nM | 3.4 nM |  |
| Cc1cc(C(=O)Nc2ccc(-c3ccccc3S(C)(=O)=O)cc2F)n(-c2cccc(C(=N)N)c2)n1 | 230 nM | 0.02 nM |  |  |
| NCc1cccc(-n2nc(C(F)(F)F)cc2C(=O)Nc2ccc(-c3ccccc3S(N)(=O)=O)cc2)c1 | 14000 nM | 0.91 nM | 120 nM | ID50 (Oryctolagus cuniculus [1]): 1 µM/h/kg; APTT (Homo sapiens [6]): 6.4 µM; Ki (Coagulation factor X [5]): 2.1 nM |
| Cc1cc(C(=O)Nc2ccc(-c3ccccc3S(N)(=O)=O)cc2F)n(-c2cccc(CN)c2)n1 | 12000 nM | 1.6 nM | 120 nM | APTT (Homo sapiens [6]): 0.92 µM; Ki (Coagulation factor X [5]): 2.2 nM |
| N=C(N)c1cccc(-c2nocc2C(=O)Nc2ccc(-c3ccccc3S(N)(=O)=O)cc2)c1 | 2800 nM |  |  |  |
| N=C(N)c1cccc(-n2nccc2C(=O)Nc2ccc(-c3ccccc3S(N)(=O)=O)cc2)c1 | 900 nM | 0.16 nM |  |  |
| N=C(N)c1cccc(-n2nc(C(F)(F)F)cc2C(=O)Nc2ccc(-c3ccccc3S(N)(=O)=O)cc2)c1 | 40 nM | 0.015 nM | 3.9 nM |  |
| Cc1cc(C(=O)Nc2ccc(-c3ccccc3S(N)(=O)=O)cc2F)n(-c2cccc(C(=N)N)c2)n1 | 210 nM | 0.005 nM | 4.6 nM |  |
| Cc1cc(C(=O)Nc2ccc(-c3ccccc3S(N)(=O)=O)cc2)n(-c2cccc(CN)c2)n1 | 21000 nM | 2.7 nM |  | APTT (Homo sapiens [6]): 2.3 µM; Ki (Coagulation factor X [5]): 4.1 nM |
| N=C(N)c1cccc(-n2nc(C(F)(F)F)cc2C(=O)Nc2ccc(-c3ccccc3S(N)(=O)=O)cn2)c1 | 400 nM | 0.009 nM | 59 nM |  |
| CS(=O)(=O)c1ccccc1-c1ccc(NC(=O)c2cc(C(F)(F)F)nn2-c2cccc(CN)c2)cc1 | 5800 nM | 0.38 nM | 100 nM | ID50 (Oryctolagus cuniculus [1]): 2.2 µM/h/kg; APTT (Homo sapiens [6]): 2.2 µM |
| Cc1cc(C(=O)Nc2ccc(-c3ccccc3S(C)(=O)=O)cc2F)n(-c2cccc(CN)c2)n1 | 14000 nM | 480 nM | 130 nM | ID50 (Oryctolagus cuniculus [1]): 0.9 µM/h/kg; APTT (Homo sapiens [6]): 1.1 µM; Ki (Coagulation factor X [5]): 1.2 nM |
| Cc1cc(C(=O)N(C)c2ccc(-c3ccccc3S(N)(=O)=O)cc2)n(-c2cccc(C(=N)N)c2)n1.O=C(O)C(F)(F)F | > 2000 nM | 11 nM | > 1600 nM |  |
| Cc1cc(C(=O)Nc2ccc(-c3ccccc3S(C)(=O)=O)cc2)n(-c2cccc(C(=N)N)c2)n1 | 180 nM | 0.008 nM | 13 nM |  |
| CS(=O)(=O)c1ccccc1-c1ccc(NC(=O)c2cc(C(F)(F)F)nn2-c2cccc(CN)c2)c(F)c1.Cl |  |  |  | Ki [7]: 1800 nM; Ki (Coagulation factor IX): 2200 nM; Ki (Plasminogen): > 35000 nM; ID50 (Oryctolagus cuniculus [1]): 1.1 µM/h/kg; Ki [8]: > 19000 nM; Ki (Coagulation factor X [9]): 0.3 nM; Ki (Plasma kallikrein): 61 nM; Ki [10]: > 45000 nM |
| Cc1cc(C(=O)Nc2ncc(-c3ccccc3S(N)(=O)=O)cn2)n(-c2cccc(C(=N)N)c2)n1 | 7400 nM | 0.041 nM | 150 nM | ID50 (Oryctolagus cuniculus [1]): 0.03 µM/h/kg |
| CS(=O)(=O)c1ccccc1-c1ccc(NC(=O)c2cc(C(F)(F)F)nn2-c2cccc(C(=N)N)c2)cc1 | 70 nM | 0.008 nM | 4.3 nM |  |
